In ChEMBL document CHEMBL1765020, “Synthesis and structure-affinity relationships of novel dibenzylideneacetone derivatives as probes for β-amyloid plaques” (J Med Chem, 2011):

Columns and labels:
Intestine [1] = assay: Biodistribution in ddY mouse intestine at 1 uCi/100 uL, iv after 15 mins by gamma counting; format: ADME, organism-based; conditions: in vivo, 0.25 h
In short: (§1)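 Normal female ddY mice (5 weeks, about 20 g; n = 4 per group) received radiotracer iv. Organs were removed and weighed at 2–120 min and counted in a γ-counter. Percent dose per gram of wet tissue was calculated against diluted aliquots of the injected material and reported as mean ± SD.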

Brain [2] = assay: Biodistribution in ddY mouse brain at 1 uCi/100 uL, iv after 2 mins by gamma counting; format: ADME, organism-based; conditions: in vivo; in short: as §1
Stomach [3] = assay: Biodistribution in ddY mouse stomach at 1 uCi/100 uL, iv after 2 mins by gamma counting; format: ADME, organism-based; conditions: in vivo
Spleen [4] = assay: Biodistribution in ddY mouse spleen at 1 uCi/100 uL, iv after 15 mins by gamma counting; format: ADME, organism-based; conditions: in vivo, 0.25 h
Brain [5] = assay: Biodistribution in ddY mouse brain at 1 uCi/100 uL, iv after 15 mins by gamma counting; format: ADME, organism-based; conditions: in vivo, 0.25 h; in short: as §1
Thyroid gland [6] = assay: Biodistribution in ddY mouse thyroid at 1 uCi/100 uL, iv after 120 mins by gamma counting; format: ADME, organism-based; conditions: in vivo, 2 h
Kidney [7] = assay: Biodistribution in ddY mouse kidney at 1 uCi/100 uL, iv after 120 mins by gamma counting; format: ADME, organism-based; conditions: in vivo, 2 h; in short: as §1
Spleen [8] = assay: Biodistribution in ddY mouse spleen at 1 uCi/100 uL, iv after 2 mins by gamma counting; format: ADME, organism-based; conditions: in vivo
Thyroid gland [9] = assay: Biodistribution in ddY mouse thyroid at 1 uCi/100 uL, iv after 60 mins by gamma counting; format: ADME, organism-based; conditions: in vivo, 1 h
Blood [10] = assay: Biodistribution in ddY mouse blood at 1 uCi/100 uL, iv after 120 mins by gamma counting; format: ADME, organism-based; conditions: in vivo, 2 h; in short: as §1
[11] = Partition coefficient, log D of the compound; format: physicochemical; conditions: octanol/water
In short: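 Radiotracer partitioned between n-octanol and PBS: vortexed 3 min at room temperature, centrifuged 5 min at 3000 rpm. Weighed samples of the octanol (100 μL) and buffer (500 μL) layers were counted. log D is the log of the ratio of counts per gram, octanol versus PBS.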

Lung [12] = assay: Biodistribution in ddY mouse lung at 1 uCi/100 uL, iv after 15 mins by gamma counting; format: ADME, organism-based; conditions: in vivo, 0.25 h
Heart [13] = assay: Biodistribution in ddY mouse heart at 1 uCi/100 uL, iv after 30 mins by gamma counting; format: ADME, organism-based; conditions: in vivo, 0.5 h; in short: as §1
Lung [14] = assay: Biodistribution in ddY mouse lung at 1 uCi/100 uL, iv after 60 mins by gamma counting; format: ADME, organism-based; conditions: in vivo, 1 h
Liver [15] = assay: Biodistribution in ddY mouse liver at 1 uCi/100 uL, iv after 15 mins by gamma counting; format: ADME, organism-based; conditions: in vivo, 0.25 h
Thyroid gland [16] = assay: Biodistribution in ddY mouse thyroid at 1 uCi/100 uL, iv after 30 mins by gamma counting; format: ADME, organism-based; conditions: in vivo, 0.5 h
Heart [17] = assay: Biodistribution in ddY mouse heart at 1 uCi/100 uL, iv after 2 mins by gamma counting; format: ADME, organism-based; conditions: in vivo; in short: as §1
Brain [18] = assay: Ratio of drug uptake in ddY mouse brain at 1 uCi/100 uL, iv after 2 mins to drug uptake in ddY mouse brain at 1 uCi/100 uL, iv after 60 mins; format: ADME, organism-based; conditions: in vivo
In short: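 Normal female ddY mice (5 weeks) received the radiotracer iv, and brain uptake (% ID/g, n = 4) was measured by gamma counting at 2 and 60 min. The index is brain uptake at 2 min divided by brain uptake at 60 min.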

Heart [19] = assay: Biodistribution in ddY mouse heart at 1 uCi/100 uL, iv after 15 mins by gamma counting; format: ADME, organism-based; conditions: in vivo, 0.25 h; in short: as §1
Lung [20] = assay: Biodistribution in ddY mouse lung at 1 uCi/100 uL, iv after 30 mins by gamma counting; format: ADME, organism-based; conditions: in vivo, 0.5 h
Kidney [21] = assay: Biodistribution in ddY mouse kidney at 1 uCi/100 uL, iv after 30 mins by gamma counting; format: ADME, organism-based; conditions: in vivo, 0.5 h
Intestine [22] = assay: Biodistribution in ddY mouse intestine at 1 uCi/100 uL, iv after 30 mins by gamma counting; format: ADME, organism-based; conditions: in vivo, 0.5 h; in short: as §1
Brain [23] = assay: Biodistribution in ddY mouse brain at 1 uCi/100 uL, iv after 30 mins by gamma counting; format: ADME, organism-based; conditions: in vivo, 0.5 h; in short: as §1
Spleen [24] = assay: Biodistribution in ddY mouse spleen at 1 uCi/100 uL, iv after 120 mins by gamma counting; format: ADME, organism-based; conditions: in vivo, 2 h
Liver [25] = assay: Biodistribution in ddY mouse liver at 1 uCi/100 uL, iv after 120 mins by gamma counting; format: ADME, organism-based; conditions: in vivo, 2 h
Spleen [26] = assay: Biodistribution in ddY mouse spleen at 1 uCi/100 uL, iv after 30 mins by gamma counting; format: ADME, organism-based; conditions: in vivo, 0.5 h
Stomach [27] = assay: Biodistribution in ddY mouse stomach at 1 uCi/100 uL, iv after 120 mins by gamma counting; format: ADME, organism-based; conditions: in vivo, 2 h
Liver [28] = assay: Biodistribution in ddY mouse liver at 1 uCi/100 uL, iv after 60 mins by gamma counting; format: ADME, organism-based; conditions: in vivo, 1 h
Intestine [29] = assay: Biodistribution in ddY mouse intestine at 1 uCi/100 uL, iv after 2 mins by gamma counting; format: ADME, organism-based; conditions: in vivo; in short: as §1
Blood [30] = assay: Biodistribution in ddY mouse blood at 1 uCi/100 uL, iv after 60 mins by gamma counting; format: ADME, organism-based; conditions: in vivo, 1 h; in short: as §1
Thyroid gland [31] = assay: Biodistribution in ddY mouse thyroid at 1 uCi/100 uL, iv after 2 mins by gamma counting; format: ADME, organism-based; conditions: in vivo
Brain [32] = assay: Biodistribution in ddY mouse brain at 1 uCi/100 uL, iv after 60 mins by gamma counting; format: ADME, organism-based; conditions: in vivo, 1 h; in short: as §1
Heart [33] = assay: Biodistribution in ddY mouse heart at 1 uCi/100 uL, iv after 60 mins by gamma counting; format: ADME, organism-based; conditions: in vivo, 1 h; in short: as §1
Stomach [34] = assay: Biodistribution in ddY mouse stomach at 1 uCi/100 uL, iv after 15 mins by gamma counting; format: ADME, organism-based; conditions: in vivo, 0.25 h
Stomach [35] = assay: Biodistribution in ddY mouse stomach at 1 uCi/100 uL, iv after 60 mins by gamma counting; format: ADME, organism-based; conditions: in vivo, 1 h
Lung [36] = assay: Biodistribution in ddY mouse lung at 1 uCi/100 uL, iv after 2 mins by gamma counting; format: ADME, organism-based; conditions: in vivo
Lung [37] = assay: Biodistribution in ddY mouse lung at 1 uCi/100 uL, iv after 120 mins by gamma counting; format: ADME, organism-based; conditions: in vivo, 2 h
Thyroid gland [38] = assay: Biodistribution in ddY mouse thyroid at 1 uCi/100 uL, iv after 15 mins by gamma counting; format: ADME, organism-based; conditions: in vivo, 0.25 h
Stomach [39] = assay: Biodistribution in ddY mouse stomach at 1 uCi/100 uL, iv after 30 mins by gamma counting; format: ADME, organism-based; conditions: in vivo, 0.5 h
Heart [40] = assay: Biodistribution in ddY mouse heart at 1 uCi/100 uL, iv after 120 mins by gamma counting; format: ADME, organism-based; conditions: in vivo, 2 h; in short: as §1
Kidney [41] = assay: Biodistribution in ddY mouse kidney at 1 uCi/100 uL, iv after 2 mins by gamma counting; format: ADME, organism-based; conditions: in vivo; in short: as §1
Kidney [42] = assay: Biodistribution in ddY mouse kidney at 1 uCi/100 uL, iv after 60 mins by gamma counting; format: ADME, organism-based; conditions: in vivo, 1 h
Liver [43] = assay: Biodistribution in ddY mouse liver at 1 uCi/100 uL, iv after 2 mins by gamma counting; format: ADME, organism-based; conditions: in vivo
Blood [44] = assay: Biodistribution in ddY mouse blood at 1 uCi/100 uL, iv after 15 mins by gamma counting; format: ADME, organism-based; conditions: in vivo, 0.25 h; in short: as §1
Blood [45] = assay: Biodistribution in ddY mouse blood at 1 uCi/100 uL, iv after 2 mins by gamma counting; format: ADME, organism-based; conditions: in vivo; in short: as §1
Kidney [46] = assay: Biodistribution in ddY mouse kidney at 1 uCi/100 uL, iv after 15 mins by gamma counting; format: ADME, organism-based; conditions: in vivo, 0.25 h; in short: as §1
Liver [47] = assay: Biodistribution in ddY mouse liver at 1 uCi/100 uL, iv after 30 mins by gamma counting; format: ADME, organism-based; conditions: in vivo, 0.5 h
Brain [48] = assay: Biodistribution in ddY mouse brain at 1 uCi/100 uL, iv after 120 mins by gamma counting; format: ADME, organism-based; conditions: in vivo, 2 h; in short: as §1
Blood [49] = assay: Biodistribution in ddY mouse blood at 1 uCi/100 uL, iv after 30 mins by gamma counting; format: ADME, organism-based; conditions: in vivo, 0.5 h; in short: as §1
Intestine [50] = assay: Biodistribution in ddY mouse intestine at 1 uCi/100 uL, iv after 60 mins by gamma counting; format: ADME, organism-based; conditions: in vivo, 1 h; in short: as §1
Intestine [51] = assay: Biodistribution in ddY mouse intestine at 1 uCi/100 uL, iv after 120 mins by gamma counting; format: ADME, organism-based; conditions: in vivo, 2 h; in short: as §1
Spleen [52] = assay: Biodistribution in ddY mouse spleen at 1 uCi/100 uL, iv after 60 mins by gamma counting; format: ADME, organism-based; conditions: in vivo, 1 h

Compound: CNc1ccc(/C=C/C(=O)/C=C/c2ccc([125I])cc2)cc1
- Drug uptake (Intestine [1]): 10.33 % ID/g
- Drug uptake (Brain [2]): 4.68 % ID/g
- Drug uptake (Stomach [3]): 3.26 % ID/organ
- Drug uptake (Spleen [4]): 3.36 % ID/g
- Drug uptake (Brain [5]): 2.62 % ID/g
- Drug uptake (Thyroid gland [6]): 72.93 % ID/g
- Drug uptake (Kidney [7]): 13.43 % ID/g
- Drug uptake (Spleen [8]): 4.57 % ID/g
- Drug uptake (Thyroid gland [9]): 23.96 % ID/g
- Drug uptake (Blood [10]): 4.46 % ID/g
- logD [11]: 3.55
- Drug uptake (Lung [12]): 7.42 % ID/g
- Drug uptake (Heart [13]): 3.29 % ID/g
- Drug uptake (Lung [14]): 3.5 % ID/g
- Drug uptake (Liver [15]): 40.83 % ID/g
- Drug uptake (Thyroid gland [16]): 27.78 % ID/g
- Drug uptake (Heart [17]): 8.11 % ID/g
- Ratio (Brain [18]): 6.59
- Drug uptake (Heart [19]): 4.14 % ID/g
- Drug uptake (Lung [20]): 6.18 % ID/g
- Drug uptake (Kidney [21]): 15.54 % ID/g
- Drug uptake (Intestine [22]): 13.19 % ID/g
- Drug uptake (Brain [23]): 1.38 % ID/g
- Drug uptake (Spleen [24]): 1.23 % ID/g
- Drug uptake (Liver [25]): 27.83 % ID/g
- Drug uptake (Spleen [26]): 2.22 % ID/g
- Drug uptake (Stomach [27]): 4.49 % ID/organ
- Drug uptake (Liver [28]): 22.63 % ID/g
- Drug uptake (Intestine [29]): 3.53 % ID/g
- Drug uptake (Blood [30]): 3.35 % ID/g
- Drug uptake (Thyroid gland [31]): 18.2 % ID/g
- Drug uptake (Brain [32]): 0.71 % ID/g
- Drug uptake (Heart [33]): 1.74 % ID/g
- Drug uptake (Stomach [34]): 3.82 % ID/organ
- Drug uptake (Stomach [35]): 3.34 % ID/organ
- Drug uptake (Lung [36]): 9.67 % ID/g
- Drug uptake (Lung [37]): 3.9 % ID/g
- Drug uptake (Thyroid gland [38]): 28.09 % ID/g
- Drug uptake (Stomach [39]): 3.17 % ID/organ
- Drug uptake (Heart [40]): 1.91 % ID/g
- Drug uptake (Kidney [41]): 14.73 % ID/g
- Drug uptake (Kidney [42]): 10.46 % ID/g
- Drug uptake (Liver [43]): 39.22 % ID/g
- Drug uptake (Blood [44]): 6.02 % ID/g
- Drug uptake (Blood [45]): 7.48 % ID/g
- Drug uptake (Kidney [46]): 16.49 % ID/g
- Drug uptake (Liver [47]): 23.88 % ID/g
- Drug uptake (Brain [48]): 0.54 % ID/g
- Drug uptake (Blood [49]): 4.84 % ID/g
- Drug uptake (Intestine [50]): 23.62 % ID/g
- Drug uptake (Intestine [51]): 41.29 % ID/g
- Drug uptake (Spleen [52]): 1.52 % ID/g
